High-throughput results deposited in PubChem BioAssay by several laboratories.
This is a sample that favours compounds with a hit; in the whole collection about 1.8% have one here.
Cneo AK release: causes C. neoformans cell lysis | adenylate kinase release luminescence, 4 h; normalised: neutral wells 0, clomiphene wells 100 | lysis activity, % at 15 µM | 360,000 compounds, 0.2% hits;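 active = mean lysis activity across replicates of at least 80%, whatever share of replicates individually reach that level; inactive = mean lysis activity below 80%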
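Assay system: log-phase C. neoformans yeast / Quantity: yeast cell density of 5 × 10^6 cells/mL / Medium: fresh YPD growth medium / Compound: single dose / Timing: static 4 h at 37 °C with compound, 1 h detection / Measured by: adenylate kinase release luminescence / Read-out: lysis from increased AK signal / Benchmarks: Clomiphene as positive lysis control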
Ecoli rRNA inh: selective bacterial rRNA inhibition in E. coli | E. coli WT GFP vs humanized-ribosome RFP mutants, fluorescence, 24 h; active compounds read low; DMSO median 0, no signal -100 | GFP signal change (wild-type ribosome), % (no concentration beside the values) | 350,000 compounds, 1.6% hits | AID 720706;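 active = significant combined selectivity score with lowered wild-type GFP, culture density cut under 30%, mutant RFP and density less affected; inactive = any of these conditions unmet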
SKN-1 inh: inhibitors of C. elegans SKN-1; C. elegans VP596 Pgst-4::GFP/RFP ratio, acrylamide-induced, 24 h; inhibition, % at 21.8 µM; 360,000 compounds, 0.49% hits;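 active = interference check ratio from 0.5 to 1.5 plus GFP to RFP signal ratio inhibition reaching or exceeding a fixed threshold, cut at about 30% in these data, passing the limit was not always enough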
DAGLB inhibitor: diacylglycerol lipase beta (human) inhibition. Q8NCG7. HEK293T DAGLB membrane lysate, EnzChek fluorogenic substrate. inhibition, % at 5.17 µM. 340,000 compounds, 0.059% hits. AID 504411; in the data active = inhibition above about 34%;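 also: 0% = enzyme with vehicle and 100% = wells lacking enzyme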
Target sequence (Q8NCG7 whole entry, looked up): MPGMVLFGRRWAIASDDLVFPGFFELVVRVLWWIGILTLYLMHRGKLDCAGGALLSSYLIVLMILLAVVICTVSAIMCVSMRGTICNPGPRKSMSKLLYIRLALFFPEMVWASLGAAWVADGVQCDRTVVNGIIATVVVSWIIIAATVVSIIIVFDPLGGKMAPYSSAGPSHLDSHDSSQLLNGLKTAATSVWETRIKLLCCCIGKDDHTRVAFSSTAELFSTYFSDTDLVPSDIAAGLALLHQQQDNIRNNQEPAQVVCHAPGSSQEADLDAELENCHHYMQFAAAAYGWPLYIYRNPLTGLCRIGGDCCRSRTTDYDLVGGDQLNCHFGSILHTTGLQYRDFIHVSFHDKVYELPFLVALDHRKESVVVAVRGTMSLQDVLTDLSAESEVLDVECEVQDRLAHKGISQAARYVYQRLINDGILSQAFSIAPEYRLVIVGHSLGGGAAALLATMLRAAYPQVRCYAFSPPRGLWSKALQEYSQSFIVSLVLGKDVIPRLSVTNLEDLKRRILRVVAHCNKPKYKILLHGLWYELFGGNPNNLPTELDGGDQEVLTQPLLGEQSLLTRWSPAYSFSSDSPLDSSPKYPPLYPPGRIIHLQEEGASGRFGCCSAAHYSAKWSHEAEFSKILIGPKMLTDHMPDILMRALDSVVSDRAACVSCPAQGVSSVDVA
iPSC survival up: hiPSC single-cell survival enhancement; ATPlite luminescence; 100% = ROCK inhibitor wells, 0% = DMSO; survival enhancement, % at 20 µM; 360,000 compounds, 0.044% hits; in the data active = survival enhancement above about 18%;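 also: cells exposed to compounds for 16 hours before the ATP read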
MT1-MMP act inh: MT1-MMP (human) activation inhibition; P50281; GFP/RFP ratio change, % at 20 µM; HT1080 RFP-PRO-GFP cells, GFP/RFP ratio fluorescence, overnight; percent of plate control window, DMSO zero; 360,000 compounds, 0.061% hits;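 active = GFP/RFP ratio change of at least 30% with cell ATP level not reduced by more than half and red fluorescence within 50% of control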
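system = RFP-PRO-GFP reporter HT1080 cells | dosing = 20 µM single dose, 1% DMSO | timing = overnight cell settling, then overnight compound exposure, 37 °C, 5% CO2 | read-out basis = GFP/RFP fluorescence ratio | controls = DMSO and RFP-L50D-GFP cell wells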
Starred values were filed as active, the others as inactive; / = not tested or not shown.

SMILES | Cneo AK release | Ecoli rRNA inh | SKN-1 inh | DAGLB inhibitor | iPSC survival up | MT1-MMP act inh
C[C@@H]1CN([C@@H](C)CO)C(=O)Cc2cc(N(C)C)ccc2O[C@H]1CN(C)S(=O)(=O)c1ccc(Cl)cc1 | -25 | -8 | / | / | / | /
CC1=NN(c2ccccc2)C(=O)/C1=C\C=C\c1ccccc1 | 2 | 5 | -5 | / | 0 | 4
C[C@H]1CN([C@@H](C)CO)C(=O)c2cc(-c3ccc(C#N)cc3)cnc2O[C@@H]1CN(C)C(=O)CC1CC1 | -2 | -1 | / | / | / | /
COc1ccc(C(=O)Nc2ccccc2C(=O)O)cc1NC(=O)C(c1ccccc1)c1ccccc1 | / | -36* | -9 | 8 | 0 | 6
CCn1c(SCC(=O)NC2CCCCC2)nnc1-c1cc2cccc(OC)c2o1 | 2 | / | 45* | -1 | 0 | 2
O=C(O)CN1C(=O)C2C3CC(C2C1=O)C1C(c2ccc(F)cc2)c2sc(=O)[nH]c2SC31 (stereo not drawn) | / | 15 | 48* | -1 | 2 | 2
O=C(NCCc1ccccc1)[C@H]1N[C@H]2c3ccc(-c4ccc(F)cc4)c(=O)n3C[C@H]2[C@@H]1CO | 1 | -8 | / | / | / | /
O=C(C[C@H]1C[C@@H]2c3cc(NC(=O)CC4CC4)ccc3O[C@@H]2[C@@H](CO)O1)NCC(F)(F)F | 5 | 3 | / | / | / | /
Cc1ccc(CSc2nnc(-c3ccco3)o2)cc1 | -2 | / | 82* | -22 | 3 | 9
C=CCNC(=O)c1ccccc1NC(=O)c1ccc(Cl)c(S(=O)(=O)Nc2ccccc2)c1 | 0 | -36* | -2 | -3 | 1 | 4
CSc1ccc(S(=O)(=O)N2CCC(C(=O)Nc3ccc(NC(C)=O)cc3)CC2)cc1 | 1 | 3 | -13 | -5 | 0 | 1
CCNC(=O)C[C@@H]1CC[C@@H]2[C@@H](COc3ccc(NC(=O)c4ccc(F)cc4)cc3C(=O)N2C)O1 | 0 | -2 | / | / | / | /
CCC1CCCCN1S(=O)(=O)c1ccc(NC(=O)c2ccncc2)cc1 (stereo not drawn) | 4 | -5 | 18 | -3 | 0 | 5
CCC(=O)N1CCN(c2ccccc2NC(=S)NC(=O)c2cccc([N+](=O)[O-])c2)CC1 | / | -13 | -2 | 0 | -2 | 4
OCCN(Cc1ccccc1)Cc1ccccc1O | / | 5 | -9 | -3 | 2 | 0
CC(C)CC#Cc1ccc2c(c1)O[C@@H](CN(C)C(=O)C1CCC1)[C@@H](C)CN([C@H](C)CO)S2(=O)=O | 100* | -5 | / | / | / | /
COc1ccc(S(=O)(=O)N(C)C[C@H]2Oc3c(NC(=O)NC(C)C)cccc3C(=O)N([C@@H](C)CO)C[C@H]2C)cc1 | 0 | 0 | / | / | / | /
O=C(CCCSc1nc2ccccc2s1)NCc1ccc2c(c1)OCO2 | / | -28* | 7 | -8 | 2 | 0
COc1cccc(/C=N/NC(=S)Nc2cccc(S(=O)(=O)N(C)C)c2)c1 | -1 | -18* | -3 | -1 | 0 | 6
O=[N+]([O-])c1ccc2c(c1)C(=NO)c1cc(F)ccc1-2 | / | -50 | 4 | -7 | -3 | 0
Cc1c(Cl)cccc1NC(=S)C(=C([O-])c1ccc(Cl)s1)[n+]1ccccc1 | / | -11* | 3 | 2 | 1 | 0
Cc1cc(C)c2nc(NNC(=O)c3ccc(S(=O)(=O)N4CCCCC4)cc3)sc2c1 | 0 | -12* | 13 | -3 | 0 | 11
Cc1c(C)n(C)c2ccc(C(=O)NCCCN(C)C3CCCCC3)cc12 | 8 | -1 | 38* | 4 | 0 | 7
COc1ccc2c3c([nH]c2c1)[C@@H](CO)N(Cc1cccc(F)c1)CC31CCN(C(C)=O)CC1 | / | 1 | / | / | / | /
Cc1c(Cl)cccc1NC(=O)CC1SCCNC1=O (stereo not drawn) | 5 | / | 22 | 2 | 0 | -8
Cc1cccc2c(=O)cc(C)n(CC(N)=O)c12 | / | -28* | 4 | 1 | 0 | 5
COc1cc2c(cc1OC)C(c1cc(Br)ccc1F)N(C(=O)CCl)CC2 (stereo not drawn) | 0 | 0 | 1 | 4 | 21* | 3
CN1/C(=C\C=N\O)C(C)(C)c2ccccc21 | 2 | 6 | 16 | 1 | 0 | 3
